In ChEMBL document CHEMBL2396535, “Synthesis and biological evaluation of 18F-labled 2-phenylindole derivatives as PET imaging probes for β-amyloid plaques” (Bioorg Med Chem, 2013):

Biological target: Amyloid-beta precursor protein (Homo sapiens, UniProt P05067)
Experiment: Displacement of [125I]IMPY from amyloid beta (1 to 42) (unknown origin) after 3 hrs by gamma counting analysis
Summary of the method: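 Test compound ranged over 10^-4 to 10^-8.5 in ethanol, in 0.05% BSA, 1 mL total. Incubation was 3 h at room temperature, then GF/B filtration and gamma counting. IC50 came from three independent experiments, and Ki was derived by Cheng–Prusoff.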

Chain of Amyloid-beta precursor protein (P05067 whole entry): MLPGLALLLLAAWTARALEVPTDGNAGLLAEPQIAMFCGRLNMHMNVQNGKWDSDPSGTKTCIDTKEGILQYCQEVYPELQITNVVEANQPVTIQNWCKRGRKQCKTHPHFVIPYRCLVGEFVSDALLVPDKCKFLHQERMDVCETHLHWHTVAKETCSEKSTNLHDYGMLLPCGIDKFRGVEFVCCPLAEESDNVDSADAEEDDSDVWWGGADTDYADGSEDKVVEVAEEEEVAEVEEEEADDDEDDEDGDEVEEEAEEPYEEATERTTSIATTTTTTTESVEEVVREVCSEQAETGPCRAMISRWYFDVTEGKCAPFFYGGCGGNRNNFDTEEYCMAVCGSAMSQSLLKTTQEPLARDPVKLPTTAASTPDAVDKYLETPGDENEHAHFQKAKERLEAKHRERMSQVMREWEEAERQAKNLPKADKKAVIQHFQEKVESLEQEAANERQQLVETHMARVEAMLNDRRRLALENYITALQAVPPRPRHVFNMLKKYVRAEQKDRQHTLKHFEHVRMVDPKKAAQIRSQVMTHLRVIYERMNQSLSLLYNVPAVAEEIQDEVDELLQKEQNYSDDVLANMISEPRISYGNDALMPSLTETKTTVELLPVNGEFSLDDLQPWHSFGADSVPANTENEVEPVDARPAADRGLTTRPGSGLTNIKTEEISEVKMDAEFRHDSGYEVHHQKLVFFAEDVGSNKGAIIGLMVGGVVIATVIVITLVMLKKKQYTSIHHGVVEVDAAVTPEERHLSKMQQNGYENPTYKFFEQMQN

SMILES: CN(CCF)c1ccc(-c2cc3ccccc3n2C)cc1
- Ki: 117 nM
